What was measured:
[1] = molecular target: T1, Serine/threonine-protein kinase 17A (Homo sapiens) (UniProt Q9UEE5); experiment: Inhibition of DRAK1 at 1 uM
T1 sequence (whole entry): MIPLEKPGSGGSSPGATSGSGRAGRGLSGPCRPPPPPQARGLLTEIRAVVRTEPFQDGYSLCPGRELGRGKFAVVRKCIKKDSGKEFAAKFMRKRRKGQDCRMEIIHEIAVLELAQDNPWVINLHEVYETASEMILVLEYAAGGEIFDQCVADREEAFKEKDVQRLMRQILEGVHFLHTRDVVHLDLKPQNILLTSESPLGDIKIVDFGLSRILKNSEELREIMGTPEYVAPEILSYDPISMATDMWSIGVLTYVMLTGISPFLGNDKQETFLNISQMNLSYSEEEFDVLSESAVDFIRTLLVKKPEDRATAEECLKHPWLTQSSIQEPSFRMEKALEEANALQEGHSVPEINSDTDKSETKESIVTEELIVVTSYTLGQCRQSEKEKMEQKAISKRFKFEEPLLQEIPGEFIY

[2] = molecular target: SRSF protein kinase 3 (Homo sapiens) (UniProt Q9UPE1); experiment: Inhibition of SRPK3 at 1 uM
Chain of SRSF protein kinase 3 (Homo sapiens) (Q9UPE1 whole entry): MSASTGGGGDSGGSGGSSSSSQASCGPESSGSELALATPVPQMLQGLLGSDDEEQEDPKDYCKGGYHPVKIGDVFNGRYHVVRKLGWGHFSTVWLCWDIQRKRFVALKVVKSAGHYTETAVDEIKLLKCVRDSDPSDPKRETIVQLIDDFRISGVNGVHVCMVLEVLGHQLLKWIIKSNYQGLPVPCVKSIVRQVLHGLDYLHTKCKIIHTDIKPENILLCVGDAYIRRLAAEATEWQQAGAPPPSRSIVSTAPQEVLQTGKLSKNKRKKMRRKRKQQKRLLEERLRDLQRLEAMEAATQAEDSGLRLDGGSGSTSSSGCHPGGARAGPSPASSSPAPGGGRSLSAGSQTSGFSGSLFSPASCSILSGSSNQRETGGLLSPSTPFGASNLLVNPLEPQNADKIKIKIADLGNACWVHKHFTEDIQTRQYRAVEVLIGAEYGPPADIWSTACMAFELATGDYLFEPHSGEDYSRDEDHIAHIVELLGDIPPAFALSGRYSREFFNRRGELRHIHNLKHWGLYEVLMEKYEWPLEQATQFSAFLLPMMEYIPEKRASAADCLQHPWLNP

[3] = molecular target: T2, Serine/threonine-protein kinase TAO3 (Homo sapiens) (UniProt Q9H2K8); experiment: Inhibition of TAOK3 at 1 uM
T2 sequence (whole entry): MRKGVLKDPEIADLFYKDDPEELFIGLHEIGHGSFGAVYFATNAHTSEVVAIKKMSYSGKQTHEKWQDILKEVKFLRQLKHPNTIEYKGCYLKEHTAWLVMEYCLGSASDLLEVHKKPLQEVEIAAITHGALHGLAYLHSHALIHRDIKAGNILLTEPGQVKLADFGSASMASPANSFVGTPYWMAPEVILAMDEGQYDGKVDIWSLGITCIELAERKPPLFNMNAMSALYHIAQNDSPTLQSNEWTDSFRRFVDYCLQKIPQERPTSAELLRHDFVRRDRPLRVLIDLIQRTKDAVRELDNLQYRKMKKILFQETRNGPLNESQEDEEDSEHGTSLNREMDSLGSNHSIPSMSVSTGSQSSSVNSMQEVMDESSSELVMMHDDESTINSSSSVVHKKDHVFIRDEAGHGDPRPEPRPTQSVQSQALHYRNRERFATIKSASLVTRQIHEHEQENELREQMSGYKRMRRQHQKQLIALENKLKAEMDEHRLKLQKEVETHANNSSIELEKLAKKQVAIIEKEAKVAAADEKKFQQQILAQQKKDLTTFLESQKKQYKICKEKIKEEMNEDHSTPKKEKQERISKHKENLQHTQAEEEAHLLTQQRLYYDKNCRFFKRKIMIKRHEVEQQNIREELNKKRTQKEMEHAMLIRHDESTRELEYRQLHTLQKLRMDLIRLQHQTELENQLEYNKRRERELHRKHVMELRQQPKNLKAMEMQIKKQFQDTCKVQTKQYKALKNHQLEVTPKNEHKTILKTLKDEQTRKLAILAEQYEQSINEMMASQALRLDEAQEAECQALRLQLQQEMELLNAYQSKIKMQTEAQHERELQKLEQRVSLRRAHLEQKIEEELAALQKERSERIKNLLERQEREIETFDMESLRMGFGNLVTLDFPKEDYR

[4] = molecular target: Serine/threonine-protein kinase SIK2 (Homo sapiens) (UniProt Q9H0K1); experiment: Inhibition of SIK2 at 1 uM
Chain of Serine/threonine-protein kinase SIK2 (Homo sapiens) (Q9H0K1 whole entry, looked up): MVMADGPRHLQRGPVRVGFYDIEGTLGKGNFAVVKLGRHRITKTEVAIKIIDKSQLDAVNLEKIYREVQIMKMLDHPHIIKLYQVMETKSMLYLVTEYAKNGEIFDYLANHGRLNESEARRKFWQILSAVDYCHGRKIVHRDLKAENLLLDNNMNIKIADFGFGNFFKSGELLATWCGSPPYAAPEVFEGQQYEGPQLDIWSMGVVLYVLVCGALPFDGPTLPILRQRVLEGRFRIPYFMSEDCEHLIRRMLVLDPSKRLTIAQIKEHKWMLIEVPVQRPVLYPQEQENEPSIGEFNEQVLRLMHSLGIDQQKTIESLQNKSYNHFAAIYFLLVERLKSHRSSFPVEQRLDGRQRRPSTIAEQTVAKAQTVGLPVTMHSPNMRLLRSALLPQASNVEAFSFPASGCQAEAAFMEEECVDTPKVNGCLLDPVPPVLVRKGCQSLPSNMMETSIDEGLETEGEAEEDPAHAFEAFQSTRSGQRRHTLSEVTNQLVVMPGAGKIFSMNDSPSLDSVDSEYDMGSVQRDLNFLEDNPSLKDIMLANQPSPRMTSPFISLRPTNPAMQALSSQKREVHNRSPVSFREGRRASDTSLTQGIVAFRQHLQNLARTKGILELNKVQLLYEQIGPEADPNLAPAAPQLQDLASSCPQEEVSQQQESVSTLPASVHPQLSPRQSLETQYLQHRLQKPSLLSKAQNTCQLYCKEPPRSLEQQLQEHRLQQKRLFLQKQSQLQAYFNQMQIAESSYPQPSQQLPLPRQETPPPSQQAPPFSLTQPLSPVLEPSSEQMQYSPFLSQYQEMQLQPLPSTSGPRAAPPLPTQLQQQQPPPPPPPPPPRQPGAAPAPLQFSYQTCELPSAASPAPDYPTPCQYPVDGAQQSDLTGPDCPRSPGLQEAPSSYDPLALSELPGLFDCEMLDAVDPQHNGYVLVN

[5] = molecular target: Proto-oncogene tyrosine-protein kinase receptor Ret (Homo sapiens) (UniProt P07949); experiment: Inhibition of RET at 1 uM
[6] = molecular target: Cyclin-dependent kinase 19 (Homo sapiens) (UniProt Q9BWU1); experiment: Inhibition of CDK11 at 1 uM
Chain of Cyclin-dependent kinase 19 (Homo sapiens) (Q9BWU1 whole entry): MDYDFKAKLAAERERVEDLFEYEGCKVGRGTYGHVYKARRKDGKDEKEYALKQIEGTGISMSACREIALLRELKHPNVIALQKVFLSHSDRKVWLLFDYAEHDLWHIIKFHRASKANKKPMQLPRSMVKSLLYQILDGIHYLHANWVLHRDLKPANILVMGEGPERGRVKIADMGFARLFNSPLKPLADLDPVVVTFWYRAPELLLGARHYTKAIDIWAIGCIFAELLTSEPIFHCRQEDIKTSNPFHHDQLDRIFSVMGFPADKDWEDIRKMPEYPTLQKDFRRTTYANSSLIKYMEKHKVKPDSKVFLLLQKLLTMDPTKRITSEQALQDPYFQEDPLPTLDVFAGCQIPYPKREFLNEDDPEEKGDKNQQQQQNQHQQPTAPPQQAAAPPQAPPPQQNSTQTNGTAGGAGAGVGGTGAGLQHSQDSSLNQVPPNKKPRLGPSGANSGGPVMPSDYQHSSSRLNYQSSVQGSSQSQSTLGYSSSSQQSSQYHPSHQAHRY

[7] = molecular target: Atypical kinase COQ8A, mitochondrial (Homo sapiens) (UniProt Q8NI60); experiment: Inhibition of ADCK3 at 1 uM
Chain of Atypical kinase COQ8A, mitochondrial (Homo sapiens) (Q8NI60 163-647 limits assumed): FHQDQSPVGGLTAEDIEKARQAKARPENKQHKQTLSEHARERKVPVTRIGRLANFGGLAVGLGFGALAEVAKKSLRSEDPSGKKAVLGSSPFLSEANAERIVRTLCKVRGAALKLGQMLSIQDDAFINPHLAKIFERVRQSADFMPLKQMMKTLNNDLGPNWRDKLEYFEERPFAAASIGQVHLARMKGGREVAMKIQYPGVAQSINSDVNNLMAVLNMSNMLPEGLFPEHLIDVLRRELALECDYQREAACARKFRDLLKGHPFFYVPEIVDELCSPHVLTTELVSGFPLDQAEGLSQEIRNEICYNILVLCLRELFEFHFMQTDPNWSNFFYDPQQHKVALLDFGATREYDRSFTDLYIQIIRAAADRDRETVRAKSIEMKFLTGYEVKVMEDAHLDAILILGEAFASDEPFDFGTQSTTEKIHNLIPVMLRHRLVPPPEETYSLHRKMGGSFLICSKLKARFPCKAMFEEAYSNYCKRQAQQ
Method in brief: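 Ambit KINOMEscan screen at a single concentration across a 250–400 kinase panel, recorded as percent inhibition. Selectivity was expressed as S(90), the fraction of kinases inhibited >90%.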

[8] = molecular target: G protein-coupled receptor kinase 4 (Homo sapiens) (UniProt P32298); experiment: Inhibition of GRK4 at 1 uM
Chain of G protein-coupled receptor kinase 4 (Homo sapiens) (P32298 whole entry, looked up): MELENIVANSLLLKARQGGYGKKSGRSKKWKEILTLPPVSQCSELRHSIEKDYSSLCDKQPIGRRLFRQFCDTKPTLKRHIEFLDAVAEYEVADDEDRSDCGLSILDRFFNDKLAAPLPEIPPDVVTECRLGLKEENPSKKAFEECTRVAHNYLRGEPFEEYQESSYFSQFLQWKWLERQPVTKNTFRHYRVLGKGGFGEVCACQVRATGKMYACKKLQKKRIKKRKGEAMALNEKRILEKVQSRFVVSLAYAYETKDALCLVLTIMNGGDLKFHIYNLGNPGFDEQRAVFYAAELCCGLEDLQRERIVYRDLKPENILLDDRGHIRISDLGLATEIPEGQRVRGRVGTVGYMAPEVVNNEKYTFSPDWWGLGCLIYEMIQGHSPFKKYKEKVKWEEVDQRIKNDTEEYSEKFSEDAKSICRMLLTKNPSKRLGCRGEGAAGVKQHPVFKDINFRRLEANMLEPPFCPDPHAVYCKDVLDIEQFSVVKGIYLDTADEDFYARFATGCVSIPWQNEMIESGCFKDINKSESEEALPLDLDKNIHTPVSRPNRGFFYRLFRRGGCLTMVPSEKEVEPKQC

[9] = molecular target: STE20-like serine/threonine-protein kinase (Homo sapiens) (UniProt Q9H2G2); experiment: Inhibition of SLK at 1 uM
Chain of STE20-like serine/threonine-protein kinase (Homo sapiens) (Q9H2G2 whole entry, looked up): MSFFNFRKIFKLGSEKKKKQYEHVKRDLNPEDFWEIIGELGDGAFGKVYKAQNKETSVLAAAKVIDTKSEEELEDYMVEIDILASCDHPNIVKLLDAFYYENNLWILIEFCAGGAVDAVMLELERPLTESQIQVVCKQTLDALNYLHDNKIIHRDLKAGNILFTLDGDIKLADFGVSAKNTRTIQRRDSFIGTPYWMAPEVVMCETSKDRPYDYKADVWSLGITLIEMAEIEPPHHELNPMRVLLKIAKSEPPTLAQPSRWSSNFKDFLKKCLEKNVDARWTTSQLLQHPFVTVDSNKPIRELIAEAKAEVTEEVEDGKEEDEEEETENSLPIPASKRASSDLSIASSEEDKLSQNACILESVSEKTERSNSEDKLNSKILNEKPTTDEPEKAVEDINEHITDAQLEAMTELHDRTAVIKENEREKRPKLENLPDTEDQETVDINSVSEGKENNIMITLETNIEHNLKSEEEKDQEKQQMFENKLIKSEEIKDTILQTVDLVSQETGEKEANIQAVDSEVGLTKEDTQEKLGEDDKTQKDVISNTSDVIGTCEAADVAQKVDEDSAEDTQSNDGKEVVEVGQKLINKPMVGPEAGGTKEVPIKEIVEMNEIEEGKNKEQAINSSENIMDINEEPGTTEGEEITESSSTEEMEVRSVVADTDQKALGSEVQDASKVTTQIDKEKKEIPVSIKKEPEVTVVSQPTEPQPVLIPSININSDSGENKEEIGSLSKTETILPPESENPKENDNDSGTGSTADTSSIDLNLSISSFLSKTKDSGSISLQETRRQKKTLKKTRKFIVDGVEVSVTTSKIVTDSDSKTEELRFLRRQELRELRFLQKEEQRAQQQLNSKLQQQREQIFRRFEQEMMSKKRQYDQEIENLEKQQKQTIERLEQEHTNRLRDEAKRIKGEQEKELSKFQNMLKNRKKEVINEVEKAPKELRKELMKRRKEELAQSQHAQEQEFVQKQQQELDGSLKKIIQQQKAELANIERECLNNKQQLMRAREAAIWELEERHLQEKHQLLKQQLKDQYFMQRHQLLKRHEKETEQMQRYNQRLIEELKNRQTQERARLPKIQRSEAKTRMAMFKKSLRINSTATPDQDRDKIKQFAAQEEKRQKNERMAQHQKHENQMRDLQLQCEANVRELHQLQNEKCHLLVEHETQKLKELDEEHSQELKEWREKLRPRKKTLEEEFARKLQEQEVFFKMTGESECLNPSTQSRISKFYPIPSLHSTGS

[10] = molecular target: Dual specificity mitogen-activated protein kinase kinase 2 (Homo sapiens) (UniProt P36507); experiment: Inhibition of MEK2 at 1 uM
Chain of Dual specificity mitogen-activated protein kinase kinase 2 (Homo sapiens) (P36507 whole entry): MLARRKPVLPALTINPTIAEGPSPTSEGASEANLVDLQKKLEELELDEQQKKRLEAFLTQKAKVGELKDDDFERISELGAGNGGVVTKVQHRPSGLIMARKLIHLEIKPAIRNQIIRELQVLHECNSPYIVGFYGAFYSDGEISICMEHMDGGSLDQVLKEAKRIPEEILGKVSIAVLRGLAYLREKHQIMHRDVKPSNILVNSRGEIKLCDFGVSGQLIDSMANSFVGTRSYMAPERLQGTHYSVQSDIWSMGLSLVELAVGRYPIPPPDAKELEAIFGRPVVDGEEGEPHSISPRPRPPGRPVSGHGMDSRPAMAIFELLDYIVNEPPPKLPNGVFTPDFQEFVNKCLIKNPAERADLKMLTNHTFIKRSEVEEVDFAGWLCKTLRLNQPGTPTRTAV

[11] = molecular target: T3, Receptor-interacting serine/threonine-protein kinase 4 (Homo sapiens) (UniProt P57078); experiment: Inhibition of RIPK4 at 1 uM
T3 sequence (whole entry): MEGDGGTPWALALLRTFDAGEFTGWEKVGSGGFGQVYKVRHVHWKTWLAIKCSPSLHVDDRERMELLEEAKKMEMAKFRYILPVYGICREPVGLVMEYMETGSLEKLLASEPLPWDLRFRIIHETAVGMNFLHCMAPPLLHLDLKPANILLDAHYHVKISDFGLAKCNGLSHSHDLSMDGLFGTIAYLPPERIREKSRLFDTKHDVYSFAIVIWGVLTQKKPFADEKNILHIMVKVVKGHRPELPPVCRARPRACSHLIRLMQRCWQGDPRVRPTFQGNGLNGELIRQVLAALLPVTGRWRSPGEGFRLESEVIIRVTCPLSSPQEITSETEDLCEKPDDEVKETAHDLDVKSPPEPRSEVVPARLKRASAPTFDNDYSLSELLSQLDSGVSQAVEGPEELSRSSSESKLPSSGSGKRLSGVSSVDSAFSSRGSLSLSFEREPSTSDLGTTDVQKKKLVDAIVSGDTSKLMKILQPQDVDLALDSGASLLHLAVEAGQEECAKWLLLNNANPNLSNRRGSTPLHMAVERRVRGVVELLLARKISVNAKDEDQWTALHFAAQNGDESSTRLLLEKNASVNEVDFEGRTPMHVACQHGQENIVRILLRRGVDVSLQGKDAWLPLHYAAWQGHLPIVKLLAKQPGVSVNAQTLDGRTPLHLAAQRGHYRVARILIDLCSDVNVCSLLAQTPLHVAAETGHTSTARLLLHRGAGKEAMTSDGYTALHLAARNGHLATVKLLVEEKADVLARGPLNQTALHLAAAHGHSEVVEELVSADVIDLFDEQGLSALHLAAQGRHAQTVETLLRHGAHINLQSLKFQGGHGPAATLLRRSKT

Measured: inhibition

CN1CCN(c2ccc(-c3cnc4c(c3)N(Cc3cc(F)ccc3F)CCN4)cn2)CC1
< 50%: all assays above

O=C(c1ccc(-c2cnc3c(c2)N(Cc2cc(Cl)ccc2C(F)(F)F)CCN3)cc1)N1CCC(N2CCCC2)CC1
< 50%: [4] | [5] | [7] | [9]

O=C(c1ccc(-c2cnc3c(c2)N(Cc2cc(Cl)ccc2C(F)(F)F)CCN3)cc1)N1CCCCC1
< 50%: [5] | [7] | [9]

CN1CCN(c2ccc(-c3cnc4c(c3)N(Cc3c(F)ccc(F)c3Cl)CCN4)cn2)CC1
< 50%: all assays above

COC1CCN(C(=O)c2ccc(-c3cnc4c(c3)N(Cc3cc(Cl)ccc3C(F)(F)F)CCN4)cc2)CC1
< 50%: [4] | [5] | [7] | [9]

O=C(O)c1ccc(-c2cnc3c(c2)N(Cc2cc(Cl)ccc2C(F)(F)F)CCN3)cc1
< 50%: [5] | [7] | [9]

CC(=O)N1CCN(c2cc(-c3cnc4c(c3)N(Cc3cc(Cl)ccc3C(F)(F)F)CCN4)ccn2)CC1
< 50%: all assays above

FC(F)(F)c1ccc(Cl)cc1CN1CCNc2ncc(-c3ccnc(N4CCNCC4)c3)cc21
75%: [4]
77%: [5]
< 50%: all other assays above

CN1CCN(c2ccc(-c3cnc4c(c3)N(Cc3cc(Cl)ccc3C(F)(F)F)CCN4)cn2)CC1
< 50%: all assays above

CN1CCN(c2ccc(-c3cnc4c(c3)N(Cc3cc(Cl)ccc3Cl)CCN4)cn2)CC1
< 50%: all assays above

Reference: ChEMBL document CHEMBL1165965, “Synthesis and structure-activity relationships of 1,2,3,4-tetrahydropyrido[2,3-b]pyrazines as potent and selective inhibitors of the anaplastic lymphoma kinase” (Bioorg Med Chem, 2010)
